Data from article PMC6682128 (ACS Omega, 2019).

Legend:
[1] = Cytotoxicity assay; format: cell-based; conditions: human
Summary of the method: (§1)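 Replicon cells (Huh5-2, Huh7.5-3a or Huh7.5-4a) were seeded at 10^4 per well and grown 24 h in complete DMEM. They were then exposed for three days to serial dilutions of test compound or DMSO solvent. Lysates were assayed for ATP by chemiluminescence, normalised to Bradford total protein. CC50 was obtained by nonlinear regression against log concentration.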

[2] = Cytotoxicity assay; format: cell-based; conditions: human, Huh7.5-3a (S52) replicon cells
Summary of the method: as §1

[3] = test system: Huh7.5-4a (ED43) replicon cells; experiment: Cytotoxicity assay; format: cell-based, human; conditions: ATP levels
Summary of the method: as §1

[4] = test system: HCV genotype 1b (+) strand RNA; experiment: HCV RNA quantification by RT-qPCR in Huh5-2 replicon cells; format: cell-based, Hepatitis C virus; conditions: 0.05 nM compound, Huh5-2 cells, normalized to YWHAZ
[5] = test system: HCV NS5A (Con1); format: cell-based, Hepatitis C virus; conditions: Huh5-2 cells

CCOC(=O)N[C@H](CC(C)C)C(=O)N1CCC[C@H]1C(=O)Nc1cccc(C#CC#Cc2cccc(NC(=O)[C@@H]3CCCN3C(=O)[C@@H](CC(C)C)NC(=O)OCC)c2)c1 [2q, Diethyl((2R,2′R)-((2S,2′S)-(((buta-1,3-diyne-1,4-diylbis(3,1-phenylene))bis(azanediyl))bis(carbonyl))bis(pyrrolidine-2,1-diyl))bis(4-methyl-1-oxopentane-1,2-diyl))dicarbamate]
CC50 at 3 days [1]: > 200 µM
CC50 at 3 days [2]: > 200 µM
CC50, genotype 4a (ED43) [3]: >200 000 nM
HCV RNA replication reduced to (relative to control) [4]: 56%
cell viability (nuclei staining with propidium iodide) ([5]; 0.5 and 0.05 nM): not affected
NS5A protein levels by indirect immunofluorescence ([5]; highest compound concentration used (0.5 nM)): almost undetectable levels
